High-throughput results deposited in PubChem BioAssay by several laboratories.
TbHK1 inh: blocks Trypanosoma brucei hexokinase 1 activity | 220,000 compounds, 0.11% hits | recombinant TbHK1, G6PDH-coupled NADH A340 | inhibition, % at 10 µM;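 active = inhibition of 50% or more in the single-dose primary screen; inactive = inhibition below 50%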
RanGTP-Imp inh: disruptors of Ran-importin-beta complex formation – biochemical, FRET, CFP-Ran, YFP-importin-beta, homogeneous, primary screen | cell-free CFP-Ran/YFP-importin-beta FRET ratio | AID 2216 | 300,000 compounds, 1.1% hits | inhibition, % (no concentration beside the values);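 active = more than half of the replicate wells show a fall in the fluorescence ratio signal beyond about 16%, limit read from the data, passing the limit was not always enough; inconclusive = exactly half of the replicate wells pass the set limit; inactive = fewer than half of replicates pass the limit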
Runt-CBFb FRET: inhibitors of human RUNX1 Runt domain binding to CBFb; Q01196+Q13951; Cerulean-Runt/Venus-CBFb FRET ratio 530/480, 1 h; inhibition, % at 20 µM; 220,000 compounds, 0.46% hits; AID 1496;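 active = inhibition over about 50% at 20 µM in the single-dose screen, limit read from the data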
Target sequence (Q01196 whole entry, looked up, the tested form may be a part): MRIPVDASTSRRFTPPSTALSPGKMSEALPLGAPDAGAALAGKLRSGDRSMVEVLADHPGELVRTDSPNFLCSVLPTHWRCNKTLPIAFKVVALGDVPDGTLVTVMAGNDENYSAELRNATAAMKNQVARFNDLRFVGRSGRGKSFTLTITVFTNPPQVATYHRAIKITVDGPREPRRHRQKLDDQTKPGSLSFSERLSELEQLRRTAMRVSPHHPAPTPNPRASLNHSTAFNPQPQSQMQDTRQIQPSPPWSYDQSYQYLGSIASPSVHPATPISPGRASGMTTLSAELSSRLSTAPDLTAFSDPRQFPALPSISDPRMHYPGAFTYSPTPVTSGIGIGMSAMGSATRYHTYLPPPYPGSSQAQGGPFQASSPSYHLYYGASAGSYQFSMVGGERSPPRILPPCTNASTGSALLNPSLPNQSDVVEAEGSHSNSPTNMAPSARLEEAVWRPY
Target sequence (Q13951 whole entry, looked up, the tested form may be a part): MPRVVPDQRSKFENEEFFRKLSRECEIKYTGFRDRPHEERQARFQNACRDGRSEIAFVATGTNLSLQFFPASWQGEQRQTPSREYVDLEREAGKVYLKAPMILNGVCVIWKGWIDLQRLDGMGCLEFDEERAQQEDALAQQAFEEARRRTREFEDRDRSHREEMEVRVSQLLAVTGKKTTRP
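Reagent – Venus-CBFb binding partner, 100 nM · Assay system – Cerulean-tagged RUNX1 Runt domain (FRET donor) fusion protein · Input – 100 nM per protein · Incubation – two 1 h room-temperature incubations shielded from light · Measured by – FRET fluorescence · Medium – Tris buffer pH 7.5 with salts and BSA · Benchmarks – unlabeled CBFb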
Hck-Nef inh: blocks Nef-activated human Hck kinase; P08631; inhibition, % at 20 µM; AID 463187; 220,000 compounds, 0.68% hits; Recombinant Hck-YEEI plus Nef, Z-Lyte FRET kinase assay;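 active = Hck-Nef kinase inhibition above about 50%, limit read from the data; inactive = inhibition below that limit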
Runt-SMMHC FRET: Runt domain-CBFb-SMMHC interaction inhibition. Q01196+Q13951. Cerulean-Runt/Venus-CBFb-SMMHC FRET ratio 530/480, 1 h. inhibition, % at 20 µM. 220,000 compounds, 0.74% hits;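 active = mean inhibition across duplicate retests at 20 µM reaching about 50%, limit read from the data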;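 also: inhibitors lower the FRET ratio by blocking Runt binding to CBFb-SMMHC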
Hck Nef conf: Hck-Nef kinase inhibition, confirmation. shares compounds with Hck-Nef inh. Recombinant Hck-YEEI:Nef, Z-Lyte FRET kinase assay. calls only at 10 µM. 1,300 compounds, 28% hits;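 active = average inhibition of at least 50%, with Z-scores no higher than 3 in both the phospho-tyrosine peptide and fluorescence counterscreens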
Each line names hits and unclear results; the compound was inactive in the other large screens (follow-up assays come after a bar, where shown). Sampled rows, rich in hits. Any-hit rate of the full collection: about 1.9%.

CC(=O)n1cc([C@H]2C=C(C(=O)NCc3ccccc3)O[C@@H](OCc3ccc(CO)cc3)C2)c2ccccc21	Hck-Nef inh 53.4 | Hck Nef conf active
CC(C)C1Cc2c(sc3ncnc(NN)c23)CO1 (stereo not drawn)	none (no result: TbHK1 inh, Runt-CBFb FRET, Hck-Nef inh, Runt-SMMHC FRET)
COc1ccc(Nc2n[nH]c(N)c2C(N)=O)cc1	Hck-Nef inh 65 | Hck Nef conf inactive
COc1ccccc1CNC(=O)COC(=O)c1cccc(S(=O)(=O)N2CCOCC2)c1	none (no result: TbHK1 inh, Runt-CBFb FRET, Hck-Nef inh, Runt-SMMHC FRET)
O=C(COc1ccc(Br)cc1)N(Cc1cccs1)C1CCS(=O)(=O)C1 (stereo not drawn)	RanGTP-Imp inh 18.1 (no result: TbHK1 inh, Runt-CBFb FRET, Hck-Nef inh, Runt-SMMHC FRET)
COc1cc(/C=C(\C#N)C(=O)Nc2cccc(C(=O)O)c2)ccc1OCc1ccc(C)cc1	none (no result: TbHK1 inh, Runt-CBFb FRET, Hck-Nef inh, Runt-SMMHC FRET)
CS(=O)(=O)CCSc1ncccc1C(=O)NCc1cccs1	none
N#CC1=C(N)N2C(=C(C#N)C1c1cccc(Br)c1)Nc1ccccc12 (stereo not drawn)	RanGTP-Imp inh 28.3, Runt-SMMHC FRET 63.8
COc1ccc(CNC(=O)COc2ccc(OC)cc2)cc1	none (no result: TbHK1 inh, Runt-CBFb FRET, Hck-Nef inh, Runt-SMMHC FRET)
CS(=O)(=O)N(CC(=O)NCCSCc1ccccc1Cl)c1ccc(F)cc1	none (no result: TbHK1 inh, Runt-CBFb FRET, Hck-Nef inh, Runt-SMMHC FRET)
COc1ccc(/C=N/Nc2nc(-c3ccc(C)cc3)c(NC(C)=O)s2)cc1OC	Hck-Nef inh 99 | Hck Nef conf active
Cc1cc(NCC2CCCO2)n2c(nc3ccccc32)c1C#N (stereo not drawn)	Hck-Nef inh 95
COc1ccccc1N=c1oc2cc(O)ccc2cc1C(N)=O	RanGTP-Imp inh 179, Hck-Nef inh 140
c1ccc2[nH]c(SCc3cn4ccccc4n3)nc2c1	RanGTP-Imp inh inconclusive
COc1ccc(C2C(C#N)=C(N)OC3=C2C(=O)CC(C)(C)C3)cc1OC (stereo not drawn)	none
CCn1c(-c2ccccc2)csc1=Nc1ccc(O)cc1	none
CCNS(=O)(=O)c1ccc2c(c1)NCC2	none
C(=N\Nc1ccccn1)/c1c[nH]c2ccccc12	Hck-Nef inh 51 | Hck Nef conf inactive
CC(=O)Oc1ccc(C(=O)Nc2cccc(NC(=O)c3ccco3)c2)cc1	none (no result: TbHK1 inh, Runt-CBFb FRET, Hck-Nef inh, Runt-SMMHC FRET)
CCC(C)Nc1cc(C)c(C#N)c2nc3ccccc3n12 (stereo not drawn)	none (no result: TbHK1 inh, Runt-CBFb FRET, Hck-Nef inh, Runt-SMMHC FRET)
COC(=O)C1=C(N)Oc2cc(N(C)C)ccc2C1c1ccccc1OC (stereo not drawn)	RanGTP-Imp inh 24.3
Cc1ccc2nc3c(cc(C#N)c(=O)n3-c3nccs3)c(=O)n2c1	RanGTP-Imp inh 191, Hck-Nef inh 185, Runt-SMMHC FRET 65
CC(C)(C)NC(=O)CN(C(=O)CCC(=O)Nc1nccs1)c1cccc(C(F)(F)F)c1	none (no result: TbHK1 inh, Runt-CBFb FRET, Hck-Nef inh, Runt-SMMHC FRET)
CCOC(=O)CSC(=S)NC(=O)c1ccc(OC)cc1	Hck-Nef inh 56.9 | Hck Nef conf inactive
COc1ccc(-c2csc(NC(=O)CSc3nc(C)nc4sc(C(=O)O)c(C)c34)n2)cc1	Hck-Nef inh 96 | Hck Nef conf active
COc1ccc(CN2C(=O)c3cccc4cccc2c34)cc1F	none (no result: TbHK1 inh, Runt-CBFb FRET, Hck-Nef inh, Runt-SMMHC FRET)
O=c1/c(=C/c2ccccn2)sc2n1CN(c1ccccc1)CN=2	none
CCCCCCN1CC(O)=C(c2nc3ccccc3[nH]2)C1=N	none
CCOC(=O)c1cnc2c(-c3ccc(F)cc3)cnn2c1C(F)(F)F	Hck-Nef inh 82 (no result: RanGTP-Imp inh) | Hck Nef conf inactive
CC(=O)N1c2ccc(S(=O)(=O)N3CCC(C(=O)NCc4ccc(N(C)C)cc4)CC3)cc2CC1C (stereo not drawn)	RanGTP-Imp inh 66.7 (no result: TbHK1 inh, Runt-CBFb FRET, Hck-Nef inh, Runt-SMMHC FRET)
COc1ccccc1C(=O)NNC(=O)c1ccc(Br)cc1	none (no result: TbHK1 inh, Runt-CBFb FRET, Hck-Nef inh, Runt-SMMHC FRET)
COc1ccc(COC(=O)c2cccc(S(=O)(=O)N3CCN(C(C)=O)CC3)c2)cc1	none (no result: TbHK1 inh, Runt-CBFb FRET, Hck-Nef inh, Runt-SMMHC FRET)
CCn1nc2cc(C(=O)NCCc3cccs3)ccc2c1OC	none (no result: Runt-CBFb FRET)
O=c1c2ccccc2nc2ccc(NCc3ccco3)nn12	none
COc1ccc(CCNc2ccc(C(CC(N)=O)NC(=O)Cc3ccc(Br)cc3)cc2[N+](=O)[O-])cc1 (stereo not drawn)	Hck-Nef inh 57 | Hck Nef conf inactive
Cn1cc(/C=N/NC(=O)c2cc3cc(Br)ccc3o2)c2ccccc21	none
Brc1ccc(Nc2ncnc3[nH]ncc23)cc1	Hck-Nef inh 51 | Hck Nef conf inactive
CCC(=O)OC1(C)C(=O)C=C2C=C(c3ccsc3)OC=C2C1=O (stereo not drawn)	Hck-Nef inh 65 | Hck Nef conf active
Cc1cc2[nH]c(=O)c(=O)[nH]c2cc1S(=O)(=O)Nc1cccc(C)c1C	none (no result: TbHK1 inh, Runt-CBFb FRET, Hck-Nef inh, Runt-SMMHC FRET)
CC(C)n1cnc2c(Nc3ccc(C(=O)O)cc3)nc(Cl)nc21	Hck-Nef inh 53 | Hck Nef conf inactive
COCCn1c(N)c(S(=O)(=O)c2cccs2)c2nc3ccccc3nc21	none
CCOC(=O)c1c(NC(=O)c2ccccc2Cl)sc2c1CCc1ccccc1-2	none
CCn1ncc(Br)c1C(=O)Nc1sc2c(c1C(N)=O)CCC2	RanGTP-Imp inh 46.8
CC(=O)Nc1sc(N/N=C/c2ccc(C)cc2)nc1-c1ccc(C)cc1	Hck-Nef inh 60 | Hck Nef conf inactive
COc1cccc(CNC(=O)c2cnc(-c3ccccn3)nc2C(F)(F)F)c1	RanGTP-Imp inh 29.5
COC(=O)C1=C(C)N(C)C(C)=C(C(=O)OC)C1c1ccsc1	none
Fc1cccc(-n2c(-c3cccs3)nc3nc4ccccc4nc32)c1	Hck-Nef inh 59 | Hck Nef conf inactive
O=C(CN1CCN(Cc2ccccc2)CC1)Nc1cccc(C(F)(F)F)c1	none
COC(=O)c1ccccc1NC(=O)c1ccc2c(c1)C(=O)N(Cc1ccco1)C2=O	RanGTP-Imp inh inconclusive, Hck-Nef inh 58 (no result: Runt-CBFb FRET, Runt-SMMHC FRET) | Hck Nef conf inactive
COc1cc2c(cc1NC(=O)c1cccc(S(=O)(=O)N(C)C)c1)oc1ccccc12	none
Cc1cc(O)c(-c2cc(C(=O)Nc3sc4c(c3C(=O)NCc3ccco3)CCC4)[nH]n2)cc1C	RanGTP-Imp inh inconclusive, Hck-Nef inh 58.7 | Hck Nef conf inactive
CCN(CC)S(=O)(=O)c1ccc(OC)c(NC(=O)COc2ccccc2[N+](=O)[O-])c1	Hck-Nef inh 53 | Hck Nef conf inactive
COc1ccc(-c2noc(CSc3nc(-c4ccccc4)cc(=O)[nH]3)n2)cc1OC	Hck-Nef inh 54 | Hck Nef conf inactive
C(=C\c1ccco1)/c1ccc2ccccc2n1	Hck-Nef inh 53.7 | Hck Nef conf inactive
Brc1ccc(-c2cn3nc4c(nc3n2)CCCC4)cc1	RanGTP-Imp inh 61
